Reference: ChEMBL document CHEMBL2086239, “Synthesis and biological evaluation of combretastatin-amidobenzothiazole conjugates as potential anticancer agents” (Eur J Med Chem, 2012)
Each block holds one compound with its values, some of them ahead of it. Activity calls are given as the source filed them. The calls are words filed in the database; no cut-off is given here.

How the values were obtained:
Assay type in all cases: functional
OVCAR-4 = experiment: Growth inhibition of human OVCAR4 cells after 48 hrs by SRB assay; conditions: OVCAR-4, 48 h
Outline: (§1)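 NCI 60-cell-line screen: after preliminary screening, tested at five dose concentrations on 59 human tumour lines covering leukemia, lung, colon, CNS, melanoma, ovarian, renal, prostate and breast.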

NCI-H226 = experiment: Growth inhibition of human NCI-H226 cells after 48 hrs by SRB assay; conditions: NCI-H226, 48 h; outline: as §1
COLO 205 = experiment: Growth inhibition of human COLO205 cells after 48 hrs by SRB assay; conditions: COLO 205, 48 h; outline: as §1
CAKI-1 = experiment: Growth inhibition of human Caki1 cells after 48 hrs by SRB assay; conditions: CAKI-1, 48 h; outline: as §1
HEp-2 = experiment: Cytotoxicity against human Hep2 cells after 48 hrs assessed as inhibition of cell growth at 10 uM after 48 hrs by SRB assay relative to control; conditions: HEp-2, 48 h, read-out: GI
Outline: (§2)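 SRB protein assay in DMEM with 10% FBS at 37 °C, 5% CO2, 100% relative humidity. Cells seeded in 96-well plates, incubated 24 h, then exposed to drug at 10 µM for 48 h and processed per standard protocol. Absorbance read at 560 nm; growth percentage calculated for test wells relative to control wells.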

M14 = experiment: Growth inhibition of human M14 cells after 48 hrs by SRB assay; conditions: M14, 48 h; outline: as §1
A549 = experiment: Cytotoxicity against human A549 cells assessed as inhibition of cell growth at 10 uM after 48 hrs by SRB assay relative to control; outline: as §2
MCF7 [1] = experiment: Cell cycle arrest in human MCF7 cells assessed as accumulation at G1 phase at 4 uM after 24 hrs by FACS analysis (reference value: 58.33%)
A498 = experiment: Growth inhibition of human A498 cells after 48 hrs by SRB assay; conditions: A498, 48 h; outline: as §1
MCF7 [2] = experiment: Cell cycle arrest in human MCF7 cells assessed as accumulation at G2/M phase at 4 uM after 24 hrs by FACS analysis (reference value: 34.88%)
MOLT-4 = experiment: Growth inhibition of human MOLT4 cells after 48 hrs by SRB assay; conditions: MOLT-4, 48 h; outline: as §1
RPMI-8226 = experiment: Growth inhibition of human RPMI8226 cells after 48 hrs by SRB assay; conditions: RPMI-8226, 48 h; outline: as §1
K562 = experiment: Growth inhibition of human K562 cells after 48 hrs by SRB assay; conditions: K562, 48 h; outline: as §1
T47D = experiment: Growth inhibition of human T47D cells after 48 hrs by SRB assay
Outline: (§3)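 NCI 60-cell-line panel, five-dose testing after preliminary screen; sulforhodamine B protein assay in DMEM with 10% FBS, 37 °C, 5% CO2, 100% humidity. Cells seeded and incubated 24 h before compound addition, then exposed 48 h. Absorbance read at 560 nm; growth percentage relative to control wells; GI50 taken as concentration giving 50% growth inhibition.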

NCI-H522 = experiment: Growth inhibition of human NCI-H522 cells after 48 hrs by SRB assay; conditions: NCI-H522, 48 h; outline: as §1
U-251 = experiment: Growth inhibition of human U251cells after 48 hrs by SRB assay; conditions: U-251, 48 h; outline: as §3
SF-295 = experiment: Growth inhibition of human SF295 cells after 48 hrs by SRB assay; conditions: SF-295, 48 h; outline: as §3
DU-145 = experiment: Growth inhibition of human DU145 cells after 48 hrs by SRB assay; conditions: DU-145, 48 h; outline: as §1
HOP-62 = experiment: Growth inhibition of human HOP62 cells after 48 hrs by SRB assay; conditions: HOP-62, 48 h; outline: as §1
TK-10 = experiment: Growth inhibition of human TK10 cells after 48 hrs by SRB assay; conditions: TK-10, 48 h; outline: as §3
OVCAR-8 = experiment: Growth inhibition of human OVCAR8 cells after 48 hrs by SRB assay; conditions: OVCAR-8, 48 h; outline: as §1
SN12C = experiment: Growth inhibition of human SN12C cells after 48 hrs by SRB assay; outline: as §3
LOX IMVI = experiment: Growth inhibition of human LOXIMVI cells after 48 hrs by SRB assay; outline: as §1
CCRF-CEM = experiment: Growth inhibition of human CCRF-CEM cells after 48 hrs by SRB assay; outline: as §1
HT-29 = experiment: Growth inhibition of human HT-29 cells after 48 hrs by SRB assay; conditions: HT-29, 48 h; outline: as §1
NCI-H23 = experiment: Growth inhibition of human NCI-H23 cells after 48 hrs by SRB assay; conditions: NCI-H23, 48 h; outline: as §1
MDA-MB-231 = experiment: Growth inhibition of human MDA-MB-231 cells after 48 hrs by SRB assay; conditions: MDA-MB-231, 48 h; outline: as §1
UACC-62 = experiment: Growth inhibition of human UACC62 cells after 48 hrs by SRB assay; conditions: UACC-62, 48 h; outline: as §3
UACC-257 = experiment: Growth inhibition of human UACC257 cells after 48 hrs by SRB assay; conditions: UACC-257, 48 h; outline: as §3
HOP-92 = experiment: Growth inhibition of human HOP92 cells after 48 hrs by SRB assay; conditions: HOP-92, 48 h; outline: as §1
Hs-578T = experiment: Growth inhibition of human Hs578T cells after 48 hrs by SRB assay; outline: as §1
HCC 2998 = experiment: Growth inhibition of human HCC2998 cells after 48 hrs by SRB assay; conditions: HCC 2998, 48 h; outline: as §1
MCF7 [3] = experiment: Cytotoxicity against human MCF7 cells after 48 hrs assessed as inhibition of cell growth at 10 uM after 48 hrs by SRB assay relative to control; conditions: MCF7, 48 h, read-out: GI; outline: as §2
NCI-H460 = experiment: Growth inhibition of human NCI-H460 cells after 48 hrs by SRB assay; conditions: NCI-H460, 48 h; outline: as §1
SNB-19 = experiment: Growth inhibition of human SNB19 cells after 48 hrs by SRB assay; conditions: SNB-19, 48 h; outline: as §3
EKVX = experiment: Growth inhibition of human EKVX cells after 48 hrs by SRB assay; outline: as §1
UO-31 = experiment: Growth inhibition of human UO31 cells after 48 hrs by SRB assay; conditions: UO-31, 48 h; outline: as §3
SNB-75 = experiment: Growth inhibition of human SNB75 cells after 48 hrs by SRB assay; conditions: SNB-75, 48 h; outline: as §3
HCT-116 = experiment: Growth inhibition of human HCT116 cells after 48 hrs by SRB assay; conditions: HCT-116, 48 h; outline: as §1
MDA-MB-468 = experiment: Growth inhibition of human MDA-MB-468 cells after 48 hrs by SRB assay; conditions: MDA-MB-468, 48 h; outline: as §1
PC-3 = experiment: Cytotoxicity against human PC3 cells after 48 hrs assessed as inhibition of cell growth at 10 uM after 48 hrs by SRB assay relative to control; conditions: PC-3, 48 h, read-out: GI; outline: as §2
IGROV-1 = experiment: Growth inhibition of human IGROV1 cells after 48 hrs by SRB assay; conditions: IGROV-1, 48 h; outline: as §1
ACHN = experiment: Growth inhibition of human ACHN cells after 48 hrs by SRB assay; outline: as §1

SMILES: COc1ccc(/C=C\c2cc(OC)c(OC)c(OC)c2)cc1OCC(=O)Nc1nc2ccc(C(F)(F)F)cc2s1
- GI50 (OVCAR-4): 4.66 µM
- GI50 (NCI-H226): 3.17 µM
- GI50 (COLO 205): 17.1 µM
- GI50 (CAKI-1): 3.1 µM
- inhibition of growth at 10 µM (HEp-2): 76%
- GI50 (M14): 3.58 µM
- inhibition of growth at 10 µM (A549; A549, 48 h, read-out: GI): 30%
- Activity (MCF7 [1]): 55.82%
- GI50 (A498): 2.81 µM
- Activity (MCF7 [2]): 37.02%
- GI50 (MOLT-4): 3.75 µM
- GI50 (RPMI-8226): 5.48 µM
- GI50 (K562): 3.3 µM
- GI50 (T47D): 4.79 µM
- GI50 (NCI-H522): 2.89 µM
- GI50 (U-251): 3.67 µM
- GI50 (SF-295): 3.36 µM
- GI50 (DU-145): 2.51 µM
- GI50 (HOP-62): 5.22 µM
- GI50 (TK-10): 7.03 µM
- GI50 (OVCAR-8): 3.86 µM
- GI50 (SN12C): 4.43 µM
- GI50 (LOX IMVI): 4.01 µM
- GI50 (CCRF-CEM): 4.27 µM
- GI50 (HT-29): 14.9 µM
- GI50 (NCI-H23): 3.9 µM
- GI50 (MDA-MB-231): 3.38 µM
- GI50 (UACC-62): 3.9 µM
- GI50 (UACC-257): 40 µM
- GI50 (HOP-92): 2.88 µM
- GI50 (Hs-578T): 4.18 µM
- GI50 (HCC 2998): 4.23 µM
- inhibition of growth at 10 µM (MCF7 [3]): 62%
- GI50 (NCI-H460): 3.55 µM
- GI50 (SNB-19): 5.03 µM
- GI50 (EKVX): 6.25 µM
- GI50 (UO-31): 3.59 µM
- GI50 (SNB-75): 1.58 µM
- GI50 (HCT-116): 3.29 µM
- GI50 (MDA-MB-468): 2.16 µM
- inhibition of growth at 10 µM (PC-3): 42%
- GI50 (IGROV-1): 4.48 µM
- GI50 (ACHN): 4.82 µM

- GI50 (OVCAR-4): 2.64 µM
- GI50 (NCI-H226): 2.75 µM
- GI50 (COLO 205): 4.4 µM
- GI50 (MOLT-4): 2.11 µM
- GI50 (RPMI-8226): 1.98 µM
- GI50 (K562): 2.19 µM
- GI50 (T47D): 9.41 µM
- GI50 (NCI-H522): 2.28 µM
- GI50 (U-251): 3.59 µM
- GI50 (DU-145): 3.81 µM
- GI50 (OVCAR-8): 2.12 µM
- GI50 (CCRF-CEM): 3.41 µM
- GI50 (HT-29): 3.31 µM
- GI50 (NCI-H23): 2.53 µM
- GI50 (MDA-MB-231): 5.45 µM
- GI50 (HCC 2998): 6.9 µM
- GI50 (NCI-H460): 3.36 µM
- GI50 (HCT-116): 3.57 µM
- GI50 (MDA-MB-468): 2.39 µM
- GI50 (ACHN): 3.12 µM
SMILES: COc1ccc(/C=C\c2cc(OC)c(OC)c(OC)c2)cc1OCC(=O)Nc1ccc2nc(C)sc2c1
- GI50 (CAKI-1): 2.19 µM
- inhibition of growth at 10 µM (HEp-2): 40%
- GI50 (M14): 3.38 µM
- growth inhibition (GI) (A549): inactive
- Activity (MCF7 [1]): 55.2%
- GI50 (A498): 4.18 µM
- Activity (MCF7 [2]): 37.09%
- GI50 (SF-295): 2.45 µM
- GI50 (HOP-62): 3.09 µM
- GI50 (TK-10): 4.21 µM
- GI50 (SN12C): 3.53 µM
- GI50 (LOX IMVI): 2.64 µM
- GI50 (UACC-62): 2.19 µM
- GI50 (UACC-257): 1.73 µM
- GI50 (HOP-92): 2.38 µM
- GI50 (Hs-578T): 4.32 µM
- inhibition of growth at 10 µM (MCF7 [3]): 52%
- GI50 (SNB-19): 3.89 µM
- GI50 (EKVX): 4.05 µM
- GI50 (UO-31): 2.41 µM
- GI50 (SNB-75): 1.55 µM
- inhibition of growth at 10 µM (PC-3): 61%
- GI50 (IGROV-1): 3.72 µM
